In ChEMBL document CHEMBL1145391, “C-3 alkyl/arylalkyl-2,3-dideoxy hex-2-enopyranosides as antitubercular agents: synthesis, biological evaluation, and QSAR study” (J Med Chem, 2007):
Converted amounts (≈) assume the structure as drawn. The source made the active and inactive calls. The calls are words filed in the database; no cut-off is given here.

Key:
[1] = tested on: Mycobacterium tuberculosis; assay: Antitubercular activity against Mycobacterium tuberculosis H37Rv by agar dilution assay; assay type: functional
How it was run: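 Compounds 2-fold serially diluted into 7H10 agar tubes. H37Rv inoculum taken from fresh Lowenstein-Jensen slants, adjusted to 1 mg/mL wet weight in 0.05% Tween 80 saline, then diluted 10^-2 (about 10⁷ cfu/mL) and spotted onto the agar. Incubated at 37 °C; final read at 30 days. MIC is the lowest concentration giving complete growth inhibition per spot. Ofloxacin was the standard.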

J774.A1 [2] = assay: Cytotoxicity against mouse […] cells at 25 ug/mL; assay type: cell-based
J774.A1 [3] = assay: Cytotoxicity against mouse […] cells at 50 ug/mL; assay type: cell-based
J774.A1 [4] = assay: Cytotoxicity against mouse […] cells at 12.5 ug/mL; assay type: cell-based
Vero [5] = assay: Cytotoxicity against Vero cells at 100 ug/mL after 72 hrs by MTT assay; assay type: cell-based; settings: chlorocebus sabaeus
How it was run: (§1)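 VERO cells (from ATCC, maintained in-house) were seeded and grown at 37 °C in 5% CO₂/95% air. They were then exposed to the compound at 25, 50 and 100 µg/mL for 72 h.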

[6] = tested on: Mycobacterium tuberculosis; assay: Antitubercular activity against Mycobacterium tuberculosis H37Rv at 50 ug/mL by agar dilution assay; assay type: functional, organism-based
Vero [7] = assay: Cytotoxicity against Vero cells at 25 ug/mL after 72 hrs by MTT assay; assay type: cell-based; settings: chlorocebus sabaeus; how it was run: as §1

Compound | MIC [1] [µg/mL] | other results
CC(C)O[C@@H]1C=C([C@H](O)c2ccc(C#N)cc2)C(=O)[C@@H](COC(=O)C(C)(C)C)O1 | 3.12 (≈ 7.77 µM) | Activity (J774.A1 [2]): Non-toxic; Activity (J774.A1 [3]): Non-toxic; Activity (J774.A1 [4]): Non-toxic; Activity (Vero [5]): Non-toxic
CC(C)O[C@@H]1C=C([C@H](O)c2ccc(F)cc2)C(=O)[C@@H](COC(=O)C(C)(C)C)O1 |  | Activity [6]: inactive
CCCCCCCCC[C@@H](O)C1=C[C@@H](OC(C)C)O[C@H](COC(=O)c2ccc([N+](=O)[O-])cc2)[C@H]1O | 25 (≈ 50.6 µM) | 
CC(C)O[C@@H]1C=C([C@H](O)c2ccc(C#N)cc2)C(=O)[C@@H](COC(=O)c2ccc([N+](=O)[O-])cc2)O1 | 25 (≈ 53.6 µM) | 
CC(C)O[C@@H]1C=C([C@H](O)c2ccc([N+](=O)[O-])cc2)[C@H](O)[C@@H](COC(=O)C(C)(C)C)O1 |  | Activity [6]: inactive
CC(C)O[C@@H]1C=C([C@H](O)c2ccc(C(F)(F)F)cc2)[C@H](O)[C@@H](COC(=O)c2ccc([N+](=O)[O-])cc2)O1 | 25 (≈ 48.9 µM) | 
CC(C)O[C@@H]1C=C([C@H](O)c2ccccc2[N+](=O)[O-])C(=O)[C@@H](COC(=O)C(C)(C)C)O1 | 50 (≈ 119 µM) | 
CC(C)O[C@@H]1C=C([C@H](O)c2cccc([N+](=O)[O-])c2)C(=O)[C@@H](COC(=O)C(C)(C)C)O1 | 50 (≈ 119 µM) | 
CC(=O)OC[C@H]1O[C@H](OC(C)C)C=C([C@H](O)c2ccc([N+](=O)[O-])cc2)[C@@H]1O | 25 (≈ 65.6 µM) | 
CCCCCCCCC[C@@H](O)C1=C[C@@H](OC(C)C)O[C@H](COC(=O)c2ccc([N+](=O)[O-])cc2)C1=O | 25 (≈ 50.9 µM) | 
CCCCCCCCC[C@@H](O)C1=C[C@@H](OC(C)C)O[C@H](COC(=O)C(C)(C)C)[C@H]1O | 1.56 (≈ 3.64 µM) | Activity (J774.A1 [2]): Non-toxic; Activity (J774.A1 [3]): Non-toxic; Activity (J774.A1 [4]): Non-toxic; Activity (Vero [7]): Toxic
CC(C)O[C@@H]1C=C([C@H](O)c2ccc(F)cc2)[C@H](O)[C@@H](COC(=O)C(C)(C)C)O1 | 25 (≈ 63.1 µM) | 
CCC[C@@H](O)C1=C[C@@H](OC(C)C)O[C@H](COC(=O)c2ccc([N+](=O)[O-])cc2)C1=O | 25 (≈ 61.4 µM) | 
CC(C)O[C@@H]1C=C([C@H](O)c2ccc([N+](=O)[O-])cc2)C(=O)[C@@H](COC(=O)C(C)(C)C)O1 | 50 (≈ 119 µM) | 
CC(C)O[C@@H]1C=C([C@H](O)c2cccc([N+](=O)[O-])c2)[C@H](O)[C@@H](COC(=O)C(C)(C)C)O1 | 25 (≈ 59 µM) | 
CC(=O)OC[C@H]1O[C@H](OC(C)C)C=C([C@H](O)c2ccc([N+](=O)[O-])cc2)C1=O | 1.56 (≈ 4.11 µM) | Activity (J774.A1 [2]): Non-toxic; Activity (J774.A1 [3]): Non-toxic; Activity (J774.A1 [4]): Non-toxic; Activity (Vero [7]): Toxic
CC(C)O[C@@H]1C=C([C@H](O)c2ccc(C(F)(F)F)cc2)C(=O)[C@@H](COC(=O)C(C)(C)C)O1 | 50 (≈ 112 µM) | 
CCC[C@@H](O)C1=C[C@@H](OC(C)C)O[C@H](COC(=O)C(C)(C)C)C1=O | 25 (≈ 73 µM) | 
CC(C)O[C@@H]1C=C([C@H](O)c2ccc(C(F)(F)F)cc2)C(=O)[C@@H](COC(=O)c2ccc([N+](=O)[O-])cc2)O1 | 25 (≈ 49.1 µM) | 
CC(C)O[C@@H]1C=C([C@H](O)c2ccc(C#N)cc2)[C@H](O)[C@@H](COC(=O)C(C)(C)C)O1 |  | Activity [6]: inactive
CC(C)O[C@@H]1C=C([C@H](O)c2ccc([N+](=O)[O-])cc2)[C@H](O)[C@@H](COC(=O)c2ccc([N+](=O)[O-])cc2)O1 | 25 (≈ 51.2 µM) | 
CCCCCCCCC[C@@H](O)C1=C[C@@H](OC(C)C)O[C@H](COC(=O)C(C)(C)C)C1=O | 6.25 (≈ 14.7 µM) | Activity (J774.A1 [2]): Non-toxic; Activity (J774.A1 [3]): Non-toxic; Activity (J774.A1 [4]): Non-toxic; Activity (Vero [7]): Toxic
CC(C)O[C@@H]1C=C([C@H](O)c2ccccc2[N+](=O)[O-])[C@H](O)[C@@H](COC(=O)C(C)(C)C)O1 | 25 (≈ 59 µM) | 
CC(C)O[C@@H]1C=C([C@H](O)c2ccc(F)cc2)C(=O)[C@@H](COC(=O)c2ccc([N+](=O)[O-])cc2)O1 | 25 (≈ 54.4 µM) | 
CC(C)O[C@@H]1C=C([C@H](O)c2ccc([N+](=O)[O-])cc2)C(=O)[C@@H](COC(=O)c2ccc([N+](=O)[O-])cc2)O1 | 25 (≈ 51.4 µM) | 
CC(C)O[C@@H]1C=C([C@H](O)c2ccc(C(F)(F)F)cc2)[C@H](O)[C@@H](COC(=O)C(C)(C)C)O1 | 25 (≈ 56 µM) | 
